# Most compounds without a hit are left out; they make up all but 1.5% or so of the library.
# CXCR6 inh = CXCR6 receptor inhibitors, primary screen, cell-based, beta-arrestin, luminescence, CHO-K1 PathHunter, 1536-well; C-X-C chemokine receptor type 6 (Homo sapiens), O00574; inhibition, % at 20 µM; actives 0.36% (n = 360,000); in the data active means inhibition above about 34%, passing the limit was not always enough;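 further: antagonist mode with CXCL16 agonist at 10 nM final; 0% = 10 nM CXCL16 with DMSO and 100% = unstimulated wells without agonist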
# APJ ag = agonists of human apelin receptor APJ, primary screen, CHO-K1 cells, PathHunter beta-arrestin, luminescence | P35414 | activation, % at 20 µM | 0% DMSO wells, 100% apelin | actives 0.11% (n = 330,000);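 active means activation more than six SD over the plate average, tested at 20 µM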;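 further: 0% = DMSO alone and 100% = apelin-13 at 10 nM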
# Target sequence (P35414 whole entry, looked up): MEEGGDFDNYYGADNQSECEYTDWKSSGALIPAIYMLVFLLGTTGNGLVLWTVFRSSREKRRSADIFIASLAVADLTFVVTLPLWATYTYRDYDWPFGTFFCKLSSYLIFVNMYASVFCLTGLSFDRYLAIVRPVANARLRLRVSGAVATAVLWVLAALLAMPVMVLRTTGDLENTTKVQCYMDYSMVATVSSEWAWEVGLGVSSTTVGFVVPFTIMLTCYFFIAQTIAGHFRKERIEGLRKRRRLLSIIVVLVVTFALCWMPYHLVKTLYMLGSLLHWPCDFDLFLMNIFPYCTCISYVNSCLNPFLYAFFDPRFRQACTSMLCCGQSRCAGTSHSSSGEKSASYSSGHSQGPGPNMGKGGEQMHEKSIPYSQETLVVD
#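 Assay system: CHO-K1 cells stably expressing ProLink-tagged human APJ and arrestin–beta-gal acceptor. Compound dosing: 20 µM single point, 1% DMSO. Times: 16-18 h seeding, 90 min dark compound exposure, 60 min detection. Detection: beta-gal luminescence. Evaluation: APJ–arrestin association signal. Controls: negative DMSO alone, positive Apelin-13 at 10 nM.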
# APJ antagonist = antagonists of human apelin receptor APJ, primary screen, CHO-K1 cells, beta-arrestin complementation, luminescence; P35414; AID 2521, 2010; actives 0.32% (n = 330,000); inhibition, % at 20 µM;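 active means inhibition above about 40% at 20 µM, limit read from the data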;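 further: cells challenged with 10 nM apelin-13 agonist together with compound; plate controls were apelin-13 plus DMSO wells for no effect and DMSO wells lacking apelin-13 for full effect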
# NTR1 agonist = agonists of human NTR1, primary screen, imaging, U2OS cells, beta-arrestin-GFP, high content; actives 0.17% (n = 330,000); activation, % at 20 µM; Neurotensin receptor type 1 (Homo sapiens), P30989; AID 493036, 2011; NTR1-U2OS beta-arrestin-GFP spot imaging, agonist mode;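 active means activation at or above 40% of the spot to cytoplasm intensity ratio, with at least 20 cells analyzed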;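 further: 0% = DMSO without peptide and 100% = 100 nM NTR1 peptide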
# m5-HT2A agonist = mouse Htr2a agonists via beta-arrestin recruitment, primary screen, cell-based, luminescence | CHO-K1 mHTR2A beta-arrestin complementation; percent of 30 µM serotonin response | actives 0.66% (n = 360,000) | activation, % at 7.6 µM | 5-hydroxytryptamine receptor 2A (Mus musculus), P35363;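 active means activation above a run cutoff, the mean activation of all tested compounds plus 3 SD, cut at about 14% in these data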;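 further: 0% = plate median of compound wells and 100% = 30 µM serotonin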
# CCR6 antag = CCR6 receptor antagonists, primary screen, cell-based, CHO-K1, luminescence, beta-arrestin, uHTS; C-C chemokine receptor type 6 (Homo sapiens), P51684; CHO-K1 CCR6 PathHunter beta-arrestin, CCL20-stimulated; inhibition, % at 20 µM; actives 0.49% (n = 340,000);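 active means compounds whose inhibition of the agonist-driven luminescence signal at 20 µM reaches about 50%, limit read from the data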;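 further: cells stimulated with CCL20 at 14 nM final; plate controls were DMSO with CCL20 for no effect and DMSO without agonist for full effect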
# Starred values were filed as active, the others as inactive; · = not tested or not shown.
SMILES,CXCR6 inh,APJ ag,APJ antagonist,NTR1 agonist,m5-HT2A agonist,CCR6 antag
Cc1ccc(S(=O)(=O)n2cc(-c3ccccc3)c(N)n2)cc1,-3.3,0.0,-12.6,2.3,5.0,7.5
CCCCCCOC(=O)c1ccc(OC(=O)c2cccnc2)cc1,-3.7,-3.6,-21.2,1.4,22.2*,11.1
S=C(Nc1cc(Cl)cc(Cl)c1)NC1CCN(Cc2ccccc2)CC1,-11.4,2.3,-4.3,52.4*,-8.5,15.6
CSC(=NS(=O)(=O)c1ccccc1)NNC(=O)c1c(-c2c(Cl)cccc2Cl)noc1C,-0.9,·,·,·,6.4,·
CCCCCCCCSC1=CC(=O)C(OC)=C(OC)C1=O,39.1*,·,·,·,1.0,·
CCNC(=O)O/N=C1\CCCCC1c1ccc([N+](=O)[O-])cc1[N+](=O)[O-] (centres undefined),-5.0,5.8,-56.1,-1.1,-3.2,0.6
O=C(OCC(=O)c1ccc[nH]1)c1cncc(Br)c1,0.1,-2.4,14.9,0.9,15.0*,-0.3
NS(=O)(=O)c1ccc(NC(=O)COc2ccc(S(=O)(=O)N3CCCC3)cc2)cc1,-0.8,0.7,0.2,-0.4,-2.7,8.8
S=C(Nc1ccc(N2CCOCC2)cc1)Nc1ccc2snnc2c1,2.3,-4.0,-17.4,2.8,-4.3,10.6
CCOC(=O)CSC1=NC(=O)/C(=C/c2ccc(OC)cc2)S1,39.1,5.2,-0.7,7.9,3.6,54.0*
O=c1ccc2cc3c([nH]c4ccc(Br)cc43)oc-2c1O,45.4*,-7.0,39.1,1.2,-1.5,·
COc1ccc2cc3c(N)nn(C(=O)Cc4ccccc4OC)c3nc2c1,-2.1,-3.3,-5.0,10.6,5.2,-4.7
COc1cccc(/C=N/Nc2nc(Nc3ccc([N+](=O)[O-])cc3)nc(N3CCCC3)n2)c1O,45.4*,0.5,-9.1,12.0,-10.3,68.6*
c1ccc(/N=C2\N=C(Nc3ccccn3)c3ccccc32)nc1,30.7,-4.1,23.7,9.3,4.7,55.7*
CCn1cc(Cl)c(C(=O)Nc2ccccc2C(N)=O)n1,-2.7,-4.1,-13.6,-0.8,-1.6,5.1
O=C(N/N=C1\C/C(=N\NC(=O)c2ccncc2)c2ccccc21)c1ccncc1,29.9,4.5,-18.1,0.9,-3.5,55.6*
CC[C@H](C)[C@@H](C(=O)NCCCCCCCCCCC(=O)N1CCN(C(=O)OC(C)(C)C)CC1)n1cc(CCCCCNC(=O)OC(C)(C)C)nn1,10.9,13.2,-26.8,1.3,-1.8,8.1
Cc1cc(C)cc(-n2cc(C(=O)O)c(=O)cc2C)c1,-7.0,-0.8,6.4,-1.2,0.1,1.7
O=C(Nc1ccc(N2CCOCC2)cc1)NC1CCCCC1,-7.7,0.7,26.0,-0.7,15.5*,10.0
CCN1/C(=C\C=C2\C(=O)N(c3ccccc3)C(=S)N2C)Sc2ccccc21,40.5*,·,·,·,-1.1,63.3*
COc1ccc(C(=O)/C=C/C(=O)N(CC(=O)NC2CCCCC2)Cc2ccccc2OC)c(O)c1,63.8*,·,·,·,0.8,83.5*
FC(F)(F)c1cc(Cc2nc3ccccc3n2C(CCc2ccccc2)c2nc3ccccc3[nH]2)cc(C(F)(F)F)c1 (centres undefined),·,·,·,·,-4.8,·
C[C@@H]1CN([C@H](C)CO)C(=O)c2c(c3ccccc3n2C)-c2ccccc2CO[C@@H]1CN(C)C(=O)Nc1ccc2c(c1)OCO2,-0.3,·,·,·,6.1,·
NC(=S)N/N=C/c1ccc(C23CC4CC(CC(C4)C2)C3)cc1,·,-5.8,29.1,44.0*,·,65.5*
COc1ccc(C(=O)/C=C/C(=O)N(CC(=O)NC2CCCCC2)Cc2ccccc2)c(O)c1,71.0*,·,·,·,-4.6,97.4*
SMILES,CXCR6 inh,APJ ag,APJ antagonist,NTR1 agonist,m5-HT2A agonist,CCR6 antag
C=CCc1cccc(CNc2c(C)cc(C)cc2C)c1O,-6.2,-1.8,-15.5,0.1,-3.9,1.5
Cc1ccc(N2CCN(C(=O)N3CCCC3)CC2)cc1Cl,1.8,-4.1,17.9,-0.1,2.1,-17.3
CCN1CCc2c(C#N)c(N3CCCCC3)nc(NCc3ccccc3)c2C1,6.6,-0.8,0.7,13.2,-11.0,22.8
O=C(CNC(=O)C1CCCCC1)NC1CCCCC1,-2.6,-2.6,2.8,-0.5,-3.0,2.6
CN(C)CCN(Cc1cccs1)S(=O)(=O)c1csc(C(N)=O)c1,6.4,0.6,-21.5,-0.9,-6.4,1.7
COc1ccc(Cl)cc1N1C(=O)/C(=C/c2sccc2C)N=C1SCC(=O)NC1CC1,9.4,·,·,·,-4.8,21.8
COc1ccc(OCC(=O)NNc2c3ccccc3nc3ccccc23)cc1,7.5,3.8,5.5,58.1*,0.5,3.9
CC(Cl)=CCn1c(NCCc2ccccc2)nc2c1c(=O)n(C)c(=O)n2C,-2.1,·,·,·,5.6,·
Cc1ccc(/C=C/C(=O)NCCc2ccccc2)o1,6.7,-2.9,14.7,1.8,3.6,83.2*
C#CCOCCOCCOCCNc1nc(N2CCN(C(=O)CCCCCCCCCCNC(=O)[C@H]([C@@H](C)CC)n3cc(CCCCCN)nn3)CC2)nc(N2CCN(C(=O)CCCCCCCCCCNC(=O)[C@@H]([C@H](C)CC)n3cc(CCCCCN)nn3)CC2)n1,·,54.6*,21.6,5.2,·,·
c1ccc(Nc2ccccn2)cc1,-3.5,-0.8,-8.4,0.0,-2.4,-1.0
Brc1cccc(-c2nnc3n2CCCCC3)c1,-5.9,-1.8,6.3,-0.7,3.6,12.4
Cc1ccnc(Nc2nc3ccccc3o2)n1,0.4,2.0,4.7,0.1,0.3,11.2
N#Cc1nccnc1S(=O)(=O)c1cccs1,·,-3.2,55.6*,4.2,·,22.9
CC1=NOC(=O)/C1=C\c1ccc(-c2ccc(Br)cc2)o1,41.4*,·,·,·,-2.5,76.1*
Cc1ccc2c(c1)c(C1=c3ccccc3=NC1=O)c(O)n2C,26.2,0.6,26.4,5.8,2.2,50.8*
COc1cc(C=C2CN(C)C(=O)C2=O)ccc1O,32.5,·,·,·,-2.6,·
Cc1cc(/C=C\c2ccc3cc(N(C)C)ccc3[n+]2C)c(C)n1-c1ccccc1,21.9,13.6,11.1,-2.2,-6.7,51.4*
Cc1cc(Cl)nc(Cl)c1C(=O)NCc1ccc(Cl)cc1,-0.5,-3.1,-13.2,0.2,-9.0,11.7
NS(=O)(=O)c1ccc(Nc2ccc([N+](=O)[O-])c3nonc23)cc1,31.2,-6.0,35.4,1.1,-3.7,63.5*
Cc1ccc(NC(=O)CCC(=O)OCC(=O)c2ccc(Oc3ccc([N+](=O)[O-])cc3)cc2)cc1,6.0,-3.1,12.1,1.0,-1.8,7.5

# High-throughput results (PubChem)
